Measured values collected from several papers.
Lines come from different studies, so protocols differ.
Organism: Plasmodium falciparum
Observed: parasite growth

| SMILES | technique | strain | time | setting | IC50 |
| --- | --- | --- | --- | --- | --- |
| CCc1ccc(C2=NC(=Cc3ccc(CCCCCCCCCC(C)O)[nH]3)C(OC)=C2)[nH]1 (stereo not drawn) | – | 7G8 | – | drug-resistant strain, blood stage | 24 nM |
| CCN(CC)CCCC(C)Nc1ccnc2cc(Cl)ccc12 (stereo not drawn) | – | 3D7 | – | blood stage | 11 nM |
| CCN(CC)CCCC(C)Nc1ccnc2cc(Cl)ccc12 (stereo not drawn) | – | W2 | 72 h | drug-resistant strain, blood stage | 0.1 µg/mL |
| CC1=C(C)C(c2ccc[nH]2)=NC1=Cc1ccc(CCCCCCCCCC(C)O)[nH]1 (stereo not drawn) | – | 7G8 | – | drug-resistant strain, blood stage | 627 nM |
| OC(c1cc(C(F)(F)F)nc2c(C(F)(F)F)cccc12)C1CCCCN1 (stereo not drawn) | – | – | – | blood stage | 37.2 nM |
| NCCCNc1nc2cc(Br)ccc2n1Cc1ccccc1 | – | K1 | – | drug-resistant strain, blood stage | 1010 nM |
| COC1=CC(c2ccc[nH]2)=NC1=Cc1ccc(CCCCCCCCCCCO)[nH]1 | – | 7G8 | – | drug-resistant strain, blood stage | 93 nM |
| CC(C)(C)C(O)C(Oc1ccc(-c2ccccc2)cc1)n1cncn1 (stereo not drawn) | SYBR Green | – | – | blood stage | 8690 nM |
| CCN(CC)CCCC(C)Nc1ccnc2cc(Cl)ccc12 (stereo not drawn) | SYBR Green | W2 | – | drug-resistant strain, blood stage | 383 nM |
| C[C@@H]1CC[C@H]2[C@@H](C)C(=O)O[C@@H]3O[C@@]4(C)CC[C@@H]1[C@]32OO4 | – | D6 | – | blood stage | 0.005 µg/mL |
| CCCCCCCCCCOc1cc2c(O)c(C(=O)OCC)cnc2cc1OCC | SYBR Green | 3D7 | – | blood stage | < 5.7 nM |
| Brc1ccc2c(c1)nc(C1CCNCC1)n2Cc1ccccc1 | – | K1 | – | drug-resistant strain, blood stage | 61 nM |
| CCN(CC)CCCC(C)Nc1ccnc2cc(Cl)ccc12 (stereo not drawn) | – | 7G8 | – | drug-resistant strain, blood stage | 63 nM |
| CCN(CC)CCCC(C)Nc1ccnc2cc(Cl)ccc12 (stereo not drawn) | ELISA | DD2 | – | drug-resistant strain, blood stage | 262 nM |
| COC1=CC(c2cccn2C)=NC1=Cc1ccc(CCCCCCCCCC(C)O)[nH]1 (stereo not drawn) | – | 7G8 | – | drug-resistant strain, blood stage | 1000 nM |
| CCN(CC)CCCC(C)Nc1ccnc2cc(Cl)ccc12 (stereo not drawn) | – | W2 | – | drug-resistant strain, blood stage | 0.1 µg/mL |
| C[C@@H]1CC[C@H]2[C@@H](C)C(=O)O[C@@H]3O[C@@]4(C)CC[C@@H]1[C@]32OO4 | – | W2 | 72 h | drug-resistant strain, blood stage | 0.0038 µg/mL |
| Clc1ccc2c(c1)nc(C1CCNCC1)n2Cc1ccccc1 | – | K1 | – | drug-resistant strain, blood stage | 76 nM |
| COC1=CC(c2ccc[nH]2)=NC1=Cc1ccc(CCCCCCCCCCO)[nH]1 | – | 7G8 | – | drug-resistant strain, blood stage | 168 nM |
| FC(F)(F)c1ccc2c(c1)nc(N1CCNCC1)n2Cc1ccccc1 | – | K1 | – | drug-resistant strain, blood stage | 415 nM |
| COC1=CC(c2ccc[nH]2)=NC1=Cc1ccc(CCCCCCCCCCCCO)[nH]1 | – | DD2 | – | drug-resistant strain, blood stage | 23 nM |
| Clc1ccc2c(N3CCN(CCCN4CCN(c5ccnc6cc(Cl)ccc56)CC4)CC3)ccnc2c1 | – | 3D7 | – | blood stage | 4.4 nM |
| COC1=CC(c2ccco2)=NC1=Cc1ccc(CCCCCCCCCC(C)O)[nH]1 (stereo not drawn) | – | DD2 | – | drug-resistant strain, blood stage | > 2500 nM |
| Clc1ccc2c(c1)nc(NCCNCc1ccccc1)n2Cc1ccccc1 | – | K1 | – | drug-resistant strain, blood stage | 212 nM |
